Measured values: ChEMBL document CHEMBL3425429
pIC50: −log10 of the molar value. The source made the active and inactive calls. The rule behind the calls is not given here.

What was measured:
MDA-MB-231 [1] = assay: Induction of apoptosis in human MDA-MB-231 cells assessed as late apoptotic cells at 0.03 uM after 48 hrs by annexin V-FITC/propidium iodide staining-based flow cytometric analysis (reference value: 4.25%); type: functional
MDA-MB-231 [2] = assay: Cell cycle arrest in human MDA-MB-231 cells assessed as accumulation at G0/G1 phase at 0.1 to 0.3 uM after 24 to 48 hrs by flow cytometric analysis; type: functional, cell-based
MDA-MB-231 [3] = assay: Antimigratory activity against human MDA-MB-231 cells at >0.03 uM after 20 hrs by wound healing assay; type: functional, cell-based
Procedure, shortened: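 MDA-MB-231 monolayers grown to confluence, scratched with a sterile pipet tip, rinsed with saline, then kept in DMEM containing vehicle or compound; wound images taken after 20 h and analysed.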

MDA-MB-231 [4] = assay: Antiinvasive activity against human MDA-MB-231 cells at 0.1 uM after 24 hrs by transwell assay; type: functional, cell-based
MDA-MB-231 [5] = assay: Inhibition of MEK phosphorylation in human MDA-MB-231 cells at 0.001 to 1 uM after 20 hrs by Western blot analysis; type: cell-based
Procedure, shortened: (§1)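 MDA-MB-231 cells exposed to a concentration series for 20 h at 37 °C, then washed in ice-cold saline and lysed in RIPA buffer with protease cocktail. Lysates were cleared at 12 000 rpm for 10 min at 4 °C and protein measured by Bradford. Equal protein was run on SDS-PAGE, transferred to PVDF and immunoblotted for phospho-proteins.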

MDA-MB-231 [6] = assay: Inhibition of ERK phosphorylation in human MDA-MB-231 cells at 0.001 to 1 uM after 20 hrs by Western blot analysis; type: cell-based; procedure, shortened: as §1
MDA-MB-231 [7] = assay: Effect on AKT phosphorylation in human MDA-MB-231 cells at 0.001 to 1 uM after 20 hrs by Western blot analysis; type: cell-based
Procedure, shortened: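 MDA-MB-231 cells exposed to a concentration series for 20 h at 37 °C, lysed in RIPA with protease inhibitor cocktail, cleared by centrifugation, protein quantified by Bradford, resolved by SDS-PAGE, transferred to PVDF and immunoblotted.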

MDA-MB-231 [8] = assay: Antiproliferative activity against human MDA-MB-231 cells assessed as inhibition of colony formation at >0.01 uM after 12 days by crystal violet staining-based assay; type: functional, cell-based
Procedure, shortened: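 MDA-MB-231 cells plated at 5000 per well and treated the next day with vehicle or compound, medium refreshed every 4 days; after 12 days, colonies fixed in methanol, crystal violet stained and photographed.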

Mus musculus [9] = assay: In vivo inhibition of Src phosphorylation in tumor of SCID mouse xenografted with human MDA-MB-231 cells at 30 mg/kg/day, po administered for 18 days measured post last dose by immunohistochemical analysis relative to vehicle-treated control; type: functional, organism-based
Procedure, shortened: (§2)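 SCID mice carrying subcutaneous MDA-MB-231 xenografts received oral dosing once daily for 18 days (vehicle 25% PEG400 plus 5% DMSO in sterile water); at the end, tumors formalin-fixed and paraffin-embedded, 4–8 μm sections immunostained (Ki67, phospho-proteins) or TUNEL/AP-Red labelled, and compared with control.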

Mus musculus [10] = assay: In vivo inhibition of MEK phosphorylation in tumor of SCID mouse xenografted with human MDA-MB-231 cells at 30 mg/kg/day, po administered for 18 days measured post last dose by immunohistochemical analysis relative to vehicle-treated control; type: functional, organism-based; procedure, shortened: as §2
MDA-MB-231 [11] = assay: Antitumor activity against human MDA-MB-231 cells xenografted in SCID mouse assessed as increase in number of apoptotic cells in tumor at 30 mg/kg/day, po administered for 18 days measured post last dose by TUNEL assay; type: functional, organism-based; procedure, shortened: as §2
[12] = Cmax in Sprague-Dawley rat at 10 mg/kg, po by LC/MS analysis; type: ADME, organism-based; parameters: dose 10 mg/kg, route oral; conditions: in vivo
Procedure, shortened: (§3)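 Single oral gavage dose in male Sprague-Dawley rats fasted overnight; serial blood drawn via surgically placed jugular vein catheters at set times, plasma separated at once and measured by HPLC-MS/MS; noncompartmental parameters fitted; n=5.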

Rattus norvegicus = assay: Apparent volume of distribution at steady state in Sprague-Dawley rat at 10 mg/kg, po by LC/MS analysis; type: ADME, organism-based; parameters: dose 10 mg/kg, route oral; conditions: in vivo; procedure, shortened: as §3
[13] = target: Tyrosine-protein kinase Yes (Homo sapiens, UniProt P07947); assay: Inhibition of human Yes
Procedure, shortened: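 Recombinant human kinase assayed in Eurofins KinaseProfiler panel; IC50 reported as mean of two independent experiments.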

[14] = target: NUAK family SNF1-like kinase 1 (Homo sapiens, UniProt O60285); assay: Inhibition of human Ark5
Procedure, shortened: (§4)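 Recombinant human protein kinases screened through the Eurofins KinaseProfiler service. IC50 values are means of two independent experiments.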

[15] = target: Cyclin-dependent kinase 2 (Homo sapiens, UniProt P24941); assay: Inhibition of human CDK2; procedure, shortened: as §4
[16] = target: Cyclin-dependent kinase 7 (Homo sapiens, UniProt P50613); assay: Inhibition of human CDK7; procedure, shortened: as §4
[17] = target: Serine/threonine-protein kinase TBK1 (Homo sapiens, UniProt Q9UHD2); assay: Inhibition of human TBK1; procedure, shortened: as §4
Focal adhesion kinase 1 = Focal adhesion kinase 1 (Homo sapiens, UniProt Q05397); assay: Inhibition of human FAK; procedure, shortened: as §4
[18] = target: Serine/threonine-protein kinase mTOR (Homo sapiens, UniProt P42345); assay: Inhibition of human mTOR; procedure, shortened: as §4
[19] = target: Serine/threonine-protein kinase pim-1 (Homo sapiens, UniProt P11309); assay: Inhibition of human Pim1; procedure, shortened: as §4
[20] = target: RAC-beta serine/threonine-protein kinase (Homo sapiens, UniProt P31751); assay: Inhibition of human PKBbeta; procedure, shortened: as §4
[21] = target: Phosphatidylinositol 4,5-bisphosphate 3-kinase catalytic subunit alpha isoform (Homo sapiens, UniProt P42336); assay: Inhibition of human PI3Kalpha; procedure, shortened: as §4
MDA-MB-435 = assay: Cytotoxicity against human MDA-MB-435 cells assessed as cell viability after 72 hrs by MTT assay; type: functional, cell-based; conditions: MDA-MB-435, 72 h
MCF7 = assay: Cytotoxicity against human MCF7 cells assessed as cell viability after 72 hrs by MTT assay; type: functional, cell-based; conditions: MCF7, 72 h
Ramos = assay: Cytotoxicity against human Ramos cells assessed as cell viability after 72 hrs by MTT assay; type: functional, cell-based
MDA-MB-231 [22] = assay: Induction of apoptosis in human MDA-MB-231 cells assessed as viable cells at 0.03 uM after 24 hrs by annexin V-FITC/propidium iodide staining-based flow cytometric analysis (reference value: 95.5%); type: functional; conditions: MDA-MB-231, 24 h, read-out: Activity
MDA-MB-231 [23] = assay: Induction of apoptosis in human MDA-MB-231 cells assessed as late apoptotic cells at 0.03 uM after 24 hrs by annexin V-FITC/propidium iodide staining-based flow cytometric analysis (reference value: 2.67%); type: functional
MDA-MB-231 [24] = assay: Induction of apoptosis in human MDA-MB-231 cells assessed as late apoptotic cells at 0.3 uM after 24 hrs by annexin V-FITC/propidium iodide staining-based flow cytometric analysis (reference value: 2.67%); type: functional
MDA-MB-231 [25] = assay: Induction of apoptosis in human MDA-MB-231 cells assessed as early apoptotic cells at 0.03 uM after 48 hrs by annexin V-FITC/propidium iodide staining-based flow cytometric analysis (reference value: […]); type: functional
[26] = target: Proto-oncogene tyrosine-protein kinase Src (Homo sapiens, UniProt P12931)

NUAK family SNF1-like kinase 1, sequence (O60285 whole entry): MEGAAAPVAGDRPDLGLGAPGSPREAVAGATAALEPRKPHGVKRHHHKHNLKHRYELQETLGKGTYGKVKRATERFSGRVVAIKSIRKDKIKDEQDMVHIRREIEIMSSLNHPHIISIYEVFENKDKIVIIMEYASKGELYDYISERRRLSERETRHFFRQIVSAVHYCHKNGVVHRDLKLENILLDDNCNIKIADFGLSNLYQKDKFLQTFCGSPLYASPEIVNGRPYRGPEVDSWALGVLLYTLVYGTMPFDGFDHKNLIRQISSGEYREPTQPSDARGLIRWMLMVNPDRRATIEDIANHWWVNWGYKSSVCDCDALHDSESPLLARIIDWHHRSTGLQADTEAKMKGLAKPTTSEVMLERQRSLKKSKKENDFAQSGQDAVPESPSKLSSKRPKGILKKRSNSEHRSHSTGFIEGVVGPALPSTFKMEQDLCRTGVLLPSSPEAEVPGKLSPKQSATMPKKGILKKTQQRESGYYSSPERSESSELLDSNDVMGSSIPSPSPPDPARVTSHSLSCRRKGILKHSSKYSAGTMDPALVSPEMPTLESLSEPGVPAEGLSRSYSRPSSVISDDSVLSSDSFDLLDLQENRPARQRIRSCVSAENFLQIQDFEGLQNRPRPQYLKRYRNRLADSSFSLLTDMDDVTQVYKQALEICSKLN
Phosphatidylinositol 4,5-bisphosphate 3-kinase catalytic subunit alpha isoform, sequence (P42336 whole entry, canonical isoform): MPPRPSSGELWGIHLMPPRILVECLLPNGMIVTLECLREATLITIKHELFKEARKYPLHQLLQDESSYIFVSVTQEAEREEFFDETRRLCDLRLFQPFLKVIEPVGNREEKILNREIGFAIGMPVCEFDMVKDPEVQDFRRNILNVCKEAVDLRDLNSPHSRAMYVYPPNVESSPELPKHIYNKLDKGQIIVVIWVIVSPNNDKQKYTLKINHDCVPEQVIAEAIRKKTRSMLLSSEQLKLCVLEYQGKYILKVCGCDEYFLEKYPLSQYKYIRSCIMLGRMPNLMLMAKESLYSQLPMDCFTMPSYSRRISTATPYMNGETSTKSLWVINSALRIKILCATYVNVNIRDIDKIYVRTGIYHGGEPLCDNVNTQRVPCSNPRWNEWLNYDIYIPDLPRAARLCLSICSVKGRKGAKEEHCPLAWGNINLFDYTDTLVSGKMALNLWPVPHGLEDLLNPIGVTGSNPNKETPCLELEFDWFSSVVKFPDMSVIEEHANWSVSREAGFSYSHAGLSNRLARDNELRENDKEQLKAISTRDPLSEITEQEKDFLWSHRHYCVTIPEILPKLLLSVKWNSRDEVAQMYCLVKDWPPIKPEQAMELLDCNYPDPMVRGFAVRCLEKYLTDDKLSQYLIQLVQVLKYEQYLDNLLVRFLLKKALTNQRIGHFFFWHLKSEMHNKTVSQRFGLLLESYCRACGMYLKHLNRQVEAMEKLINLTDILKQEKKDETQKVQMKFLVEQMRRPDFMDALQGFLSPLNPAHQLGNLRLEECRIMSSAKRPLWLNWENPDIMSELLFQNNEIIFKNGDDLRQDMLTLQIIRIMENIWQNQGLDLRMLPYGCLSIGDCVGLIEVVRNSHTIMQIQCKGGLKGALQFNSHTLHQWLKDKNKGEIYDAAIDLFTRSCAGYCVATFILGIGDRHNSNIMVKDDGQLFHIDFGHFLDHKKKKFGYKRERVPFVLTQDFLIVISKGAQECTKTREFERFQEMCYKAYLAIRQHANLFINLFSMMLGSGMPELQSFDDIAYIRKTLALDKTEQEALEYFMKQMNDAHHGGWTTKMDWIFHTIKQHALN
Focal adhesion kinase 1, sequence (Q05397 whole entry): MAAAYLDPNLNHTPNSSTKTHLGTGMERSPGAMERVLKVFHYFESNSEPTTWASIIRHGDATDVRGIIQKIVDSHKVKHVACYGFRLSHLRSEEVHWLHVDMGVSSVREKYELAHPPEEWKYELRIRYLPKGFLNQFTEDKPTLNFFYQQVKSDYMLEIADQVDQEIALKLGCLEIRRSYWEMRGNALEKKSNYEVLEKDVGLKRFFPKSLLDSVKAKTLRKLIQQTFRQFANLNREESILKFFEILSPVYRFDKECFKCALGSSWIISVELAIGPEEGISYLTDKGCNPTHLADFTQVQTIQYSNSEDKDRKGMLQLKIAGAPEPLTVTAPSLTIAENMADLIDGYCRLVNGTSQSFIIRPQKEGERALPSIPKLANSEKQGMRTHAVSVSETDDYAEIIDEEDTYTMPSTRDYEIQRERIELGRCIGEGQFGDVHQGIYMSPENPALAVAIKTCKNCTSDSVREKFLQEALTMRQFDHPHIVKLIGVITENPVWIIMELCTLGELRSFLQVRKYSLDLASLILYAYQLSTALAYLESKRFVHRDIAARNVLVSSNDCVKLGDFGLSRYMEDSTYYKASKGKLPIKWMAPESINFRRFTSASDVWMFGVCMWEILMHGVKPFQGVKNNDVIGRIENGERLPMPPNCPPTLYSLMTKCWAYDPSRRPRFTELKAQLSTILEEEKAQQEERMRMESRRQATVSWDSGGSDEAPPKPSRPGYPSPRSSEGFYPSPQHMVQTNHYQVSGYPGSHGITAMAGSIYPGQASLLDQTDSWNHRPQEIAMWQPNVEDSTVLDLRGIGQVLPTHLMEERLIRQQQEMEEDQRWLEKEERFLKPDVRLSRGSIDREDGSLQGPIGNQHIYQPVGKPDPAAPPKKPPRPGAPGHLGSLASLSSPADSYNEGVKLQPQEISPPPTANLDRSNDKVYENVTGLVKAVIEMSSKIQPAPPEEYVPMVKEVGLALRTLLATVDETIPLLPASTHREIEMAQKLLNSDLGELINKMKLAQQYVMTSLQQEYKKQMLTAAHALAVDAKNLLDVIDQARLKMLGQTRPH
Serine/threonine-protein kinase pim-1, sequence (P11309 whole entry): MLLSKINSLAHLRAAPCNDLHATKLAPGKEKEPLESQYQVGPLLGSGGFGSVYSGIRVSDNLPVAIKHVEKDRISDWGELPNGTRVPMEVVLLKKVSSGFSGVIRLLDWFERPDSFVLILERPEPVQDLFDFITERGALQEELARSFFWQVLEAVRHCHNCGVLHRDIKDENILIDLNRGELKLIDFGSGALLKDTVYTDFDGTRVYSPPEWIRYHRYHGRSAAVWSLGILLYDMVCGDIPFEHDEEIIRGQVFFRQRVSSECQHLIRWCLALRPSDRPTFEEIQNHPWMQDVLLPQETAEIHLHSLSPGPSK
Cyclin-dependent kinase 7, sequence (P50613 whole entry): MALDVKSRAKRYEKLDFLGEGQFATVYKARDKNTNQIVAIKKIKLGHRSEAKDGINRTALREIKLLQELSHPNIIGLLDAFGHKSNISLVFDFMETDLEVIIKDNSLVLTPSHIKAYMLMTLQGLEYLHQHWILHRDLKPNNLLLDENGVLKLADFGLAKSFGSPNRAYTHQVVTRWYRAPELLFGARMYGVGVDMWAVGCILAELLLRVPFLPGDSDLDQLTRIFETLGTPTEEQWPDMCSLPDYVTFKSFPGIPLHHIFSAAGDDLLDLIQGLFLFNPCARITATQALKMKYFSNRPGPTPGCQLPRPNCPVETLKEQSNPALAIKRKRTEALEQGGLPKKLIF
Serine/threonine-protein kinase TBK1, sequence (Q9UHD2 whole entry): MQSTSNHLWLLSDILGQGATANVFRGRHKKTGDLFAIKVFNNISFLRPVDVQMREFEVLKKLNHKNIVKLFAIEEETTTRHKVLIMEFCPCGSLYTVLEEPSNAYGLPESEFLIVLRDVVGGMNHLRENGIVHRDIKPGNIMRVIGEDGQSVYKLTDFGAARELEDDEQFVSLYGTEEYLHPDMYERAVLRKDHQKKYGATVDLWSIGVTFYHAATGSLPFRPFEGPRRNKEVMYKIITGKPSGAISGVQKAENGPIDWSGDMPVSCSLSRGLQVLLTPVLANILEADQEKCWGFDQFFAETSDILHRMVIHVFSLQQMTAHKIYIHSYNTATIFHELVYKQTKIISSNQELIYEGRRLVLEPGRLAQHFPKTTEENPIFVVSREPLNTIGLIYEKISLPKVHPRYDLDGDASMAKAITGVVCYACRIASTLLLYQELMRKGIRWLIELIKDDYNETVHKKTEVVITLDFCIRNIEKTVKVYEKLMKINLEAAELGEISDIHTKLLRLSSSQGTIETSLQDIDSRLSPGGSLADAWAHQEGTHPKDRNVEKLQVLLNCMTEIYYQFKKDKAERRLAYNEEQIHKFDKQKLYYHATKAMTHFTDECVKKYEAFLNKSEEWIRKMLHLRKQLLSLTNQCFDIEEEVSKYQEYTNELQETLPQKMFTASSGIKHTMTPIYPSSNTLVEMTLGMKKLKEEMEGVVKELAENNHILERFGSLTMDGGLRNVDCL
Tyrosine-protein kinase Yes, sequence (P07947 whole entry): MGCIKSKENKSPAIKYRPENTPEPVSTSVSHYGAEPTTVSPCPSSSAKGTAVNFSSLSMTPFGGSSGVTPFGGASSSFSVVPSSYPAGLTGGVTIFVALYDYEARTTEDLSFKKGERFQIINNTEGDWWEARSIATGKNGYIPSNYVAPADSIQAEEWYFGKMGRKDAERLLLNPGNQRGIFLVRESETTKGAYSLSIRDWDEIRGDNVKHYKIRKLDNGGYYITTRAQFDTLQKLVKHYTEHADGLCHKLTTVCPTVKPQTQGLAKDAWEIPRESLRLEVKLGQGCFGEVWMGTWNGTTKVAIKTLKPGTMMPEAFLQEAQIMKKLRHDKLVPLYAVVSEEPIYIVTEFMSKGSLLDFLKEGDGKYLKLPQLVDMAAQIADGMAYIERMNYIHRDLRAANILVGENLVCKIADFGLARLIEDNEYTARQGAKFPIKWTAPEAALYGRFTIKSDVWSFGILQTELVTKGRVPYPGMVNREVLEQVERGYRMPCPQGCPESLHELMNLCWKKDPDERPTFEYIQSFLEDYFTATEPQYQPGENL

- Cmax [12]: 215 ng/mL
- Vdss(app) (Rattus norvegicus): 38.57 L/kg
- pIC50 [13]: 9.10
- pIC50 [14]: < 5.00
- pIC50 [15]: < 5.00
- pIC50 [16]: < 5.00
- pIC50 [17]: < 5.00
- pIC50 (Focal adhesion kinase 1): < 5.00
- pIC50 [18]: < 5.00
- pIC50 [19]: < 5.00
- pIC50 [20]: < 5.00
- pIC50 [21]: < 5.00
- pIC50 [26]: 7.52
SMILES: CCn1nc(C#Cc2cc(C(=O)Nc3ccc(CN4CCN(C)CC4)c(C(F)(F)F)c3)ccc2C)c2c(N)ncnc21
- Activity (MDA-MB-231 [1]): 4.85%
- Activity (MDA-MB-231 [2]): Active
- Activity (MDA-MB-231 [3]): Active
- Activity (MDA-MB-231 [4]): Active
- inhibition (MDA-MB-231 [5]): Active
- inhibition (MDA-MB-231 [6]): Active
- Activity (MDA-MB-231 [7]): inactive
- inhibition (MDA-MB-231 [8]): Active
- inhibition (Mus musculus [9]): Active
- inhibition (Mus musculus [10]): Active
- Activity (MDA-MB-231 [11]): Active
- pIC50 (MDA-MB-435): 8.30
- pIC50 (MCF7): 5.14
- pIC50 (Ramos): 5.00
- viability at 0.03 µM (MDA-MB-231 [22]): 92.9%
- Activity (MDA-MB-231 [23]): 3.92%
- Activity (MDA-MB-231 [24]): 15.5%
- Activity (MDA-MB-231 [25]): 3.23%
